Experimental data reported in ChEMBL document CHEMBL3244382, “Structural requirements for antileukemic activity among the naturally occurring and semisynthetic maytansinoids” (J Med Chem, 1978).
≈ marks a conversion by molar mass, not a printed value. Calls of active or inactive are those of the source.

Legend:
Tubulin (Homo sapiens) = Tubulin (Homo sapiens) (UniProt P68371+Q9H4B7+P0DPH7+P68366+Q13509+Q71U36+P04350+Q3ZCM7+P07437+P68363+Q9BQE3+Q6PEY2+Q13885+Q9BVA1+Q9BUF5); experiment: Inhibition of brain tubulin polymerization (unknown origin) at 37 degC by spectrophotometry
Mus musculus [1] = experiment: Toxicity in PS mouse allografted with mouse P388 cells assessed as survival at 0.9 ug/kg after 4 days; type: organism-based; conditions: in vivo, 0.0009 mg/kg, 96 h
Procedure, shortened: (§1)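 PS (P388) leukemic mice, six started per dose group. Toxicity scored as survivors on the toxicity day over the number of mice started. The toxicity day is normally 4 days after the first injection.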

P388 [2] = experiment: Antitumor activity against mouse P388 cells allografted in PS mouse assessed as median survival time at 100 ug/kg relative to control; type: functional
Procedure, shortened: (§2)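 P388 leukemia (PS) in mice, six mice started per dose group. Read-out is T/C: median survival time of the treated group divided by that of the untreated control group, expressed as a percent. The NIH protocol counts a compound as active when T/C > 125%.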

KB = experiment: Cytotoxicity against human KB cells; type: functional; conditions: read-out: ED50 (the source's name)
P388 [3] = experiment: Antitumor activity against mouse P388 cells allografted in PS mouse assessed as median survival time at 25 ug/kg relative to control; type: functional; procedure, shortened: as §2
Mus musculus [4] = experiment: Toxicity in PS mouse allografted with mouse P388 cells assessed as survival at 200 ug/kg after 4 days; type: organism-based; conditions: in vivo, 0.2 mg/kg, 96 h; procedure, shortened: as §1
Mus musculus [5] = experiment: Toxicity in PS mouse allografted with mouse P388 cells assessed as change in body weight at 100 ug/kg relative to control; type: organism-based; conditions: in vivo, 0.1 mg/kg
Procedure, shortened: (§3)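 P388 (PS) leukemia in mice, 6 mice per dose group. Weight change is the difference in grams between treated and control animals. Survivors are recorded on toxicity day, normally 4 days after the first injection.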

Mus musculus [6] = experiment: Toxicity in PS mouse allografted with mouse P388 cells assessed as change in body weight at 12.5 ug/kg relative to control; type: organism-based; conditions: in vivo, 0.0125 mg/kg; procedure, shortened: as §3
Mus musculus [7] = experiment: Toxicity in PS mouse allografted with mouse P388 cells assessed as survival at 3.1 ug/kg after 4 days; type: organism-based; conditions: in vivo, 0.0031 mg/kg, 96 h; procedure, shortened: as §1
Mus musculus [8] = experiment: Toxicity in PS mouse allografted with mouse P388 cells assessed as survival at 25 ug/kg after 4 days; type: organism-based; conditions: in vivo, 0.025 mg/kg, 96 h; procedure, shortened: as §1
Mus musculus [9] = experiment: Toxicity in PS mouse allografted with mouse P388 cells assessed as change in body weight at 6.2 ug/kg relative to control; type: organism-based; conditions: in vivo, 0.0062 mg/kg; procedure, shortened: as §3
Mus musculus [10] = experiment: Toxicity in PS mouse allografted with mouse P388 cells assessed as change in body weight at 1.8 ug/kg relative to control; type: organism-based; conditions: in vivo, 0.0018 mg/kg; procedure, shortened: as §3
P388 [11] = experiment: Antitumor activity against mouse P388 cells allografted in PS mouse assessed as median survival time at 1.8 ug/kg relative to control; type: functional; procedure, shortened: as §2
Mus musculus [12] = experiment: Toxicity in PS mouse allografted with mouse P388 cells assessed as change in body weight at 3.1 ug/kg relative to control; type: organism-based; conditions: in vivo, 0.0031 mg/kg; procedure, shortened: as §3
Mus musculus [13] = experiment: Toxicity in PS mouse allografted with mouse P388 cells assessed as survival at 50 ug/kg after 4 days; type: organism-based; conditions: in vivo, 0.05 mg/kg, 96 h; procedure, shortened: as §1
Mus musculus [14] = experiment: Toxicity in PS mouse allografted with mouse P388 cells assessed as change in body weight at 50 ug/kg relative to control; type: organism-based; conditions: in vivo, 0.05 mg/kg; procedure, shortened: as §3
Mus musculus [15] = experiment: Toxicity in PS mouse allografted with mouse P388 cells assessed as change in body weight at 25 ug/kg relative to control; type: organism-based; conditions: in vivo, 0.025 mg/kg; procedure, shortened: as §3
Mus musculus [16] = experiment: Toxicity in PS mouse allografted with mouse P388 cells assessed as change in body weight at 200 ug/kg relative to control; type: organism-based; conditions: in vivo, 0.2 mg/kg; procedure, shortened: as §3
P388 [17] = experiment: Antitumor activity against mouse P388 cells allografted in PS mouse assessed as median survival time at 6.2 ug/kg relative to control; type: functional; procedure, shortened: as §2
P388 [18] = experiment: Antitumor activity against mouse P388 cells allografted in PS mouse assessed as median survival time at 50 ug/kg relative to control; type: functional; procedure, shortened: as §2
P388 [19] = experiment: Antitumor activity against mouse P388 cells allografted in PS mouse assessed as median survival time at 200 ug/kg relative to control; type: functional; procedure, shortened: as §2
P388 [20] = experiment: Antitumor activity against mouse P388 cells allografted in PS mouse assessed as median survival time at 12.5 ug/kg relative to control; type: functional; procedure, shortened: as §2
P388 [21] = experiment: Antitumor activity against mouse P388 cells allografted in PS mouse assessed as median survival time at 3.1 ug/kg relative to control; type: functional; procedure, shortened: as §2
Mus musculus [22] = experiment: Toxicity in PS mouse allografted with mouse P388 cells assessed as change in body weight at 0.9 ug/kg relative to control; type: organism-based; conditions: in vivo, 0.0009 mg/kg; procedure, shortened: as §3
Mus musculus [23] = experiment: Toxicity in PS mouse allografted with mouse P388 cells assessed as survival at 12.5 ug/kg after 4 days; type: organism-based; conditions: in vivo, 0.0125 mg/kg, 96 h; procedure, shortened: as §1
P388 [24] = experiment: Antitumor activity against mouse P388 cells allografted in PS mouse assessed as median survival time at 0.9 ug/kg relative to control; type: functional; procedure, shortened: as §2
Paracentrotus lividus = experiment: Antimitotic activity against sea urchin eggs assessed as drug level causing inhibition of mitosis; type: functional; conditions: Egg
Mus musculus [25] = experiment: Toxicity in PS mouse allografted with mouse P388 cells assessed as survival at 1.8 ug/kg after 4 days; type: organism-based; conditions: in vivo, 0.0018 mg/kg, 96 h; procedure, shortened: as §1
Mus musculus [26] = experiment: Toxicity in PS mouse allografted with mouse P388 cells assessed as survival at 100 ug/kg after 4 days; type: organism-based; conditions: in vivo, 0.1 mg/kg, 96 h; procedure, shortened: as §1
Mus musculus [27] = experiment: Toxicity in PS mouse allografted with mouse P388 cells assessed as survival at 6.2 ug/kg after 4 days; type: organism-based; conditions: in vivo, 0.0062 mg/kg, 96 h; procedure, shortened: as §1
Mus musculus [28] = experiment: Toxicity in PS mouse allografted with mouse P388 cells assessed as change in body weight at 1.1 ug/kg relative to control; type: organism-based; conditions: in vivo, 0.0011 mg/kg; procedure, shortened: as §3
Mus musculus [29] = experiment: Toxicity in PS mouse allografted with mouse P388 cells assessed as survival at 0.2 ug/kg after 4 days; type: organism-based; conditions: in vivo, 0.0002 mg/kg, 96 h; procedure, shortened: as §1
Mus musculus [30] = experiment: Toxicity in PS mouse allografted with mouse P388 cells assessed as survival at 0.4 ug/kg after 4 days; type: organism-based; conditions: in vivo, 0.0004 mg/kg, 96 h; procedure, shortened: as §1
Mus musculus [31] = experiment: Toxicity in PS mouse allografted with mouse P388 cells assessed as survival at 0.8 ug/kg after 4 days; type: organism-based; conditions: in vivo, 0.0008 mg/kg, 96 h; procedure, shortened: as §1
P388 [32] = experiment: Antitumor activity against mouse P388 cells allografted in PS mouse assessed as median survival time at 6.3 ug/kg relative to control; type: functional; procedure, shortened: as §2
P388 [33] = experiment: Antitumor activity against mouse P388 cells allografted in PS mouse assessed as median survival time at 0.2 ug/kg relative to control; type: functional; procedure, shortened: as §2
Mus musculus [34] = experiment: Toxicity in PS mouse allografted with mouse P388 cells assessed as change in body weight at 0.8 ug/kg relative to control; type: organism-based; conditions: in vivo, 0.0008 mg/kg
Procedure, shortened: (§4)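 PS (P388 leukemia) mice, six per dose group. Toxicity read as the difference in grams between the weights of treated and control animals.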

P388 [35] = experiment: Antitumor activity against mouse P388 cells allografted in PS mouse assessed as median survival time at 1.1 ug/kg relative to control; type: functional; procedure, shortened: as §2
Mus musculus [36] = experiment: Toxicity in PS mouse allografted with mouse P388 cells assessed as change in body weight at 0.2 ug/kg relative to control; type: organism-based; conditions: in vivo, 0.0002 mg/kg; procedure, shortened: as §4
P388 [37] = experiment: Antitumor activity against mouse P388 cells allografted in PS mouse assessed as median survival time at 0.8 ug/kg relative to control; type: functional; procedure, shortened: as §2
Mus musculus [38] = experiment: Toxicity in PS mouse allografted with mouse P388 cells assessed as survival at 6.3 ug/kg after 4 days; type: organism-based; conditions: in vivo, 0.0063 mg/kg, 96 h; procedure, shortened: as §1
P388 [39] = experiment: Antitumor activity against mouse P388 cells allografted in PS mouse assessed as median survival time at 0.4 ug/kg relative to control; type: functional; procedure, shortened: as §2
Mus musculus [40] = experiment: Toxicity in PS mouse allografted with mouse P388 cells assessed as survival at 1.1 ug/kg after 4 days; type: organism-based; conditions: in vivo, 0.0011 mg/kg, 96 h; procedure, shortened: as §1
Mus musculus [41] = experiment: Toxicity in PS mouse allografted with mouse P388 cells assessed as change in body weight at 0.4 ug/kg relative to control; type: organism-based; conditions: in vivo, 0.0004 mg/kg; procedure, shortened: as §4
Mus musculus [42] = experiment: Toxicity in PS mouse allografted with mouse P388 cells assessed as change in body weight at 6.3 ug/kg relative to control; type: organism-based; conditions: in vivo, 0.0063 mg/kg; procedure, shortened: as §3

Row | Structure (SMILES) | inhibition (Tubulin (Homo sapiens)) | T/C (P388 [2]) | EC50 (KB) | T/C (P388 [3]) | Activity (Mus musculus [5]) | Activity (Mus musculus [6]) | Activity (Mus musculus [7]) | Activity (Mus musculus [8]) | Activity (Mus musculus [12]) | Activity (Mus musculus [13]) | Activity (Mus musculus [14]) | Activity (Mus musculus [15]) | T/C (P388 [18]) | T/C (P388 [20]) | T/C (P388 [21]) | Activity (Mus musculus [23]) | Activity (Paracentrotus lividus) | Activity (Mus musculus [26]) | other results
1 | COc1cc2cc(c1Cl)N(C)C(=O)C[C@H](OC(=O)CBr)[C@]1(C)O[C@H]1[C@H](C)[C@@H]1C[C@@](O)(NC(=O)O1)[C@H](OC)/C=C/C=C(\C)C2 | Active | 232% | 0.00044 µg/mL (≈ 0.000641 µM) | 162% | -1.3 g | -0.3 g | Non-toxic | Non-toxic | -0.2 g | Non-toxic | -0.3 g | -0.5 g | 189% | 153% | 130% | Non-toxic | 1 ×10⁻⁸ mol/L | Non-toxic | Activity (Mus musculus [1]): Non-toxic; Activity (Mus musculus [4]): Toxic; Activity (Mus musculus [9]): 0.2 g; Activity (Mus musculus [10]): -0.6 g; T/C (P388 [11]): 131%; Activity (Mus musculus [16]): -2.5 g; T/C (P388 [17]): 146%; T/C (P388 [19]): < 80%; Activity (Mus musculus [22]): -0.4 g; T/C (P388 [24]): 129%; Activity (Mus musculus [25]): Non-toxic; Activity (Mus musculus [27]): Non-toxic
2 | COc1cc2cc(c1Cl)N(C)C(=O)/C=C/[C@]1(C)O[C@H]1[C@H](C)[C@@H]1C[C@@](O)(NC(=O)O1)[C@H](OC)/C=C/C=C(\C)C2 | Active | 110% | 0.025 µg/mL (≈ 0.0457 µM) | <80% | 1 g | 1 g | Non-toxic | Non-toxic | 0.4 g | Non-toxic | 2.6 g | 1.7 g | <80% | <80% | 90% | Non-toxic | 1 µM | Non-toxic | Activity (Mus musculus [28]): 2 g; Activity (Mus musculus [29]): Non-toxic; Activity (Mus musculus [30]): Non-toxic; Activity (Mus musculus [31]): Non-toxic; T/C (P388 [32]): <80%; T/C (P388 [33]): 90%; Activity (Mus musculus [34]): 2.8 g; T/C (P388 [35]): 90%; Activity (Mus musculus [36]): 2.1 g; T/C (P388 [37]): 90%; Activity (Mus musculus [38]): Non-toxic; T/C (P388 [39]): 90%; Activity (Mus musculus [40]): Non-toxic; Activity (Mus musculus [41]): 2.5 g; Activity (Mus musculus [42]): 0.3 g
